Laboratory results taken from article PMC10170627 (RSC Chemical Biology, 2023).
Starred links: 1 amine or outer side, 2 acyl side, 3 side chain; linkers in the order of their positions; H or OH if unused. Positions of bridges follow the written chain, without caps; N, C: chain ends. Non-standard residues stand in square brackets, D forms with d. Residues, ends and D or L forms follow the SMILES beside them. Chains are numbered I, II in the order given. Actinocin(9to1) = Cc1c2oc3c(C)ccc(C(=O)[*:1])c3nc-2c(C(=O)[*:2])c(N)c1=O; NMeV = CN[C@H](C(=O)O)C(C)C; Sar = CNCC(=O)O

How the values were obtained:
NCI 60-cell line panel = NCI 60-cell line panel COMPARE analysis; type: cell-based; settings: five-dose data, Standard Agents GI50 library; 48 h
NPM1 = assay: Nucleophosmin; type: cell-based, human; settings: A549; 24 h; 5 nM actinomycin D, 5 μM cisplatin, 5 μM compound 1
E. coli DNA gyrase = E. coli DNA gyrase (Escherichia coli, UniProt P0AES4+P0AES6); assay: Inhibition of DNA gyrase activity; type: biochemical; settings: positive control
Chain of E. coli DNA gyrase (P0AES4 whole entry, one chain of several): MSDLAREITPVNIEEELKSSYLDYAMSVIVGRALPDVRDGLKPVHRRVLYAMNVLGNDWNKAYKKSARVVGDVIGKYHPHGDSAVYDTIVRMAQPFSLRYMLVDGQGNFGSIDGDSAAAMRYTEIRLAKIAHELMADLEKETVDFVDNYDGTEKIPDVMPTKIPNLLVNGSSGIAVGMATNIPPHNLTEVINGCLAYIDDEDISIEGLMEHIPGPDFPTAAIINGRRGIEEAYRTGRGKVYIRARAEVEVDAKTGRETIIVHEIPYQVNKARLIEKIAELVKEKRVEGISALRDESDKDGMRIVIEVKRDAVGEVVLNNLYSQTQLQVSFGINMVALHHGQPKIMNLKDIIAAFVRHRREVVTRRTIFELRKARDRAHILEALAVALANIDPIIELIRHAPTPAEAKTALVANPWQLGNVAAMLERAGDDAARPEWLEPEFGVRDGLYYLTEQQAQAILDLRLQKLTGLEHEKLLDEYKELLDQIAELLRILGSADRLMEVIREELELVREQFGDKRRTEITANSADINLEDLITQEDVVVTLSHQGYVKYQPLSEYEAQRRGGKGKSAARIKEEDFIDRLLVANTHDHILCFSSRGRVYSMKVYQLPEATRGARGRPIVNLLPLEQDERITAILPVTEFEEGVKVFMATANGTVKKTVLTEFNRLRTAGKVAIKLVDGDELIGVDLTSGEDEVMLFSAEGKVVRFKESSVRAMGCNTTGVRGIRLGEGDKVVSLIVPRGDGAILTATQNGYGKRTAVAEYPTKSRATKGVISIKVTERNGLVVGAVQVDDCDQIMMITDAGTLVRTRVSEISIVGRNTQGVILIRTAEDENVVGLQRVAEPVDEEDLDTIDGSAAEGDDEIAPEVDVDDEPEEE

HEL299 = assay: Cell cytotoxicity; type: cell-based; settings: read-out: IC50 (St. dev.) HEL299; 72 h; triplicate
Procedure, shortened: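 Healthy lung fibroblasts were treated with each test compound. IC50 is the average of triplicate measurements, reported with standard deviation. Selectivity index is the HEL299 IC50 divided by the A549 IC50.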

DU145 spheroids = assay: Cytotoxicity in DU145 spheroids; type: cell-based; settings: read-out: IC50 (St. dev.) DU145 spheroids; 72 h; triplicate
E. coli BL21(DE3) [1] = assay: Bacteria growth inhibition; type: cell-based, Escherichia coli; settings: 0-100 μM, 16 h
Procedure, shortened: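 MIC taken as the lowest test compound concentration at which no bacterial growth was observed.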

E. coli BL21(DE3) [2] = assay: Bacterial cytological profiling; type: cell-based, Escherichia coli
[3] = system: HeLa parental and XPA knockout cells; assay: HeLa parental and XPA knockout cytotoxicity; type: cell-based; settings: 72 h
HL-60 = settings: read-out: IC50 (St. dev.) HL-60; ref prior work (footnote d); cited from earlier work

Structure (SMILES): Cc1c2oc3c(C)ccc(C(=O)N[C@@H]4C(=O)N[C@H](C(C)C)C(=O)N5CCC[C@H]5C(=O)N(C)CC(=O)N(C)[C@@H](C(C)C)C(=O)O[C@@H]4C)c3nc-2c(C(=O)N[C@@H]2C(=O)N[C@H](C(C)C)C(=O)N3CCC[C@H]3C(=O)N(C)CC(=O)N(C)[C@@H](C(C)C)C(=O)O[C@@H]2C)c(N)c1=O [Actinomycin D] (I: T[dV]P[Sar][NMeV] / II: T[dV]P[Sar][NMeV]; ester I:1-I:C, II:1-II:C; linker I:N-II:N via Actinocin(9to1))
- COMPARE correlation (Pearson correlation coefficient) to compound 2 (NCI 60-cell line panel): 0.69
- NPM1 distribution phenotype (NPM1): delocalized NPM1 phenotype

Structure (SMILES): N.N.O=C([O-])C1(C(=O)[O-])CCC1.[Pt+2] [Carboplatin]
- COMPARE correlation (Pearson correlation coefficient) to compound 2 (NCI 60-cell line panel): 0.12

Structure (SMILES): CO[C@@H]1[C@H](O)C[C@@H](O[C@@H]2C[C@H](Oc3cc4cc5c(c(O)c4c(O)c3C)C(=O)[C@@H](O[C@H]3C[C@@H](O[C@H]4C[C@@H](O[C@H]6C[C@](C)(O)[C@@H](OC(C)=O)[C@H](C)O6)[C@H](O)[C@@H](C)O4)[C@H](O)[C@@H](C)O3)[C@H]([C@H](OC)C(=O)[C@@H](O)[C@@H](C)O)C5)O[C@H](C)[C@@H]2OC(C)=O)O[C@@H]1C [Chromomycin A3]
- COMPARE correlation (Pearson correlation coefficient) to compound 2 (NCI 60-cell line panel): 0.85

Structure (SMILES): O=C(O)c1cn(C2CC2)c2cc(N3CCNCC3)c(F)cc2c1=O [Ciprofloxacin]
- concentration at which the supercoiled form was lost (E. coli DNA gyrase): 0.75 µM

Structure (SMILES): N.N.[Cl][Pt][Cl] [Cisplatin]
- IC50 (HEL299): 3.05 µM
- IC50 (DU145 spheroids): 5.28 µM
- COMPARE correlation (Pearson correlation coefficient) to compound 2 (NCI 60-cell line panel): −0.16
- bacterial growth inhibition (E. coli BL21(DE3) [1]): inhibited bacterial growth
- average filament length (E. coli BL21(DE3) [2]; E. coli treated at the MIC, 24 h): 53 μm
- sensitization of XPA knockout versus parental HeLa [3]: 4 fold
- NPM1 distribution phenotype (NPM1): Smaller changes in NPM1 distribution
- IC50 (HL-60): 3.1 µM

Structure (SMILES): COc1cccc2c1C(=O)c1c(O)c3c(c(O)c1C2=O)C[C@@](O)(C(=O)CO)C[C@@H]3O[C@H]1C[C@H](N)[C@H](O)[C@H](C)O1 [Doxorubicin]
- COMPARE correlation (Pearson correlation coefficient) to compound 2 (NCI 60-cell line panel): 0.55

Structure (SMILES): COc1cc([C@@H]2c3cc4c(cc3[C@@H](O[C@@H]3O[C@@H]5CO[C@@H](C)O[C@H]5[C@H](O)[C@H]3O)[C@H]3COC(=O)[C@H]23)OCO4)cc(OC)c1O [Etoposide]
- COMPARE correlation (Pearson correlation coefficient) to compound 2 (NCI 60-cell line panel): 0.39

Structure (SMILES): CC(=O)O[C@H]1C(=O)[C@@]2(C)[C@H]([C@H](OC(=O)c3ccccc3)[C@]3(O)C[C@H](OC(=O)[C@H](O)[C@@H](NC(=O)c4ccccc4)c4ccccc4)C(C)=C1C3(C)C)[C@]1(OC(C)=O)CO[C@@H]1C[C@@H]2O [Paclitaxel]
- COMPARE correlation (Pearson correlation coefficient) to compound 2 (NCI 60-cell line panel): 0.71
- bacterial growth inhibition (E. coli BL21(DE3) [1]): inhibited bacterial growth except for paclitaxel
- filamentation (E. coli BL21(DE3) [2]; E. coli): no filament formation

Structure (SMILES): CC[C@]1(O)C[C@@H]2CN(CCc3c([nH]c4ccccc34)[C@@](C(=O)OC)(c3cc4c(cc3OC)N(C)[C@H]3[C@@](O)(C(=O)OC)[C@H](OC(C)=O)[C@]5(CC)C=CCN6CC[C@]43[C@@H]65)C2)C1 [Vinblastine]
- COMPARE correlation (Pearson correlation coefficient) to compound 2 (NCI 60-cell line panel): 0.64

Structure (SMILES): CO[C@H]1/C=C/O[C@@]2(C)Oc3c(C)c(O)c4c(O)c(c(/C=N/N5CCN(C)CC5)c(O)c4c3C2=O)NC(=O)/C(C)=C\C=C\[C@H](C)[C@H](O)[C@@H](C)[C@@H](O)[C@@H](C)[C@H](OC(C)=O)[C@@H]1C [rifampicin]
- bacterial growth inhibition (E. coli BL21(DE3) [1]): inhibited bacterial growth

Structure (SMILES): CN(C)[C@@H]1C(O)=C(C(N)=O)C(=O)[C@@]2(O)C(O)=C3C(=O)c4c(O)cccc4[C@@](C)(O)[C@H]3C[C@@H]12 [tetracycline]
- bacterial growth inhibition (E. coli BL21(DE3) [1]): inhibited bacterial growth
